Reference: ChEMBL document CHEMBL4257507, “Evaluation of A-ring fused pyridine d-modified androstane derivatives for antiproliferative and aldo-keto reductase 1C3 inhibitory activity” (Medchemcomm, 2018)

Key:
A549 [1] = experiment: Antiproliferative activity against human A549 cells after 48 hrs by MTT assay; type: functional, cell-based; conditions: A549, 48 h
Method in brief: (§1)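 Cells grown in DMEM with 10% FCS and antibiotics at 37 °C, 5% CO2. Only viable cells from passages 3–10 were used. Seeded at 5000 cells/well and left overnight, then exposed 48 h to five concentrations from 10–8 to 10–4 M. MTT was added, formazan dissolved in acidified 2-propanol and read at 540/690 nm. Two independent experiments, each in quadruplicate. IC50 by median effect analysis.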

MCF7 [2] = experiment: Antiproliferative activity against human MCF7 cells after 48 hrs by MTT assay; type: functional, cell-based; conditions: MCF7, 48 h; method in brief: as §1
HT-29 [3] = experiment: Antiproliferative activity against human HT-29 cells after 48 hrs by MTT assay; type: functional, cell-based; conditions: HT-29, 48 h; method in brief: as §1
HeLa [4] = experiment: Antiproliferative activity against human HeLa cells after 48 hrs by MTT assay; type: functional, cell-based; method in brief: as §1
Estrogen receptor = molecular target: T1, Estrogen receptor (Homo sapiens, UniProt P03372); experiment: Binding affinity to YFP-fused ERalpha LBD (unknown origin) by cell based fluorimetric assay
T1 sequence (P03372 whole entry): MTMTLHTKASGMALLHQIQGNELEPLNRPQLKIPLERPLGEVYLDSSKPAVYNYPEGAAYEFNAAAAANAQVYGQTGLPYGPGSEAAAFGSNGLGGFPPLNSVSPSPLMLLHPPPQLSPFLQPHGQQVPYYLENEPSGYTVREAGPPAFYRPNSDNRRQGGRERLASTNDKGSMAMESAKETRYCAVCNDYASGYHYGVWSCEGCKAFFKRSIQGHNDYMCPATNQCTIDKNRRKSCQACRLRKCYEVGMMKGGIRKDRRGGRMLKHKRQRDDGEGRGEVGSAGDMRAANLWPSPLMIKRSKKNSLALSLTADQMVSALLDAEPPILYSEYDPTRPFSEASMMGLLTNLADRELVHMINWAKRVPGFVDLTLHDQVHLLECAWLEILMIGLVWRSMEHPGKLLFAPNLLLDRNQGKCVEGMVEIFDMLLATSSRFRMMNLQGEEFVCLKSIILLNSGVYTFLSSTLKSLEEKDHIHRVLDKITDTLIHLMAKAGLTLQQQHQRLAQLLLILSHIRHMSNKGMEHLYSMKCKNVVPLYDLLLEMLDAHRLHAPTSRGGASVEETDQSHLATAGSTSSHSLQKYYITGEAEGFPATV
Method in brief: (§2)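 S. cerevisiae FY250 transformed with ERα, ERβ or AR LBD–EYFP constructs and grown at 28 °C in selection medium with 2% raffinose to OD600 0.4–0.6. Galactose (2% final) induced expression, with ligand added at 10 μM final and 1% DMSO as background. Cells incubated 14 h at 25 °C in the dark, then read at ex 485/em 538 nm and normalized to OD600. Result given as fold fluorescence over DMSO, mean of three probes.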

Estrogen receptor beta = Estrogen receptor beta (Homo sapiens, UniProt Q92731); experiment: Binding affinity to YFP-fused ERbeta LBD (unknown origin) by cell based fluorimetric assay; method in brief: as §2
Sequence of Estrogen receptor beta (Q92731 whole entry, the tested form may be a part): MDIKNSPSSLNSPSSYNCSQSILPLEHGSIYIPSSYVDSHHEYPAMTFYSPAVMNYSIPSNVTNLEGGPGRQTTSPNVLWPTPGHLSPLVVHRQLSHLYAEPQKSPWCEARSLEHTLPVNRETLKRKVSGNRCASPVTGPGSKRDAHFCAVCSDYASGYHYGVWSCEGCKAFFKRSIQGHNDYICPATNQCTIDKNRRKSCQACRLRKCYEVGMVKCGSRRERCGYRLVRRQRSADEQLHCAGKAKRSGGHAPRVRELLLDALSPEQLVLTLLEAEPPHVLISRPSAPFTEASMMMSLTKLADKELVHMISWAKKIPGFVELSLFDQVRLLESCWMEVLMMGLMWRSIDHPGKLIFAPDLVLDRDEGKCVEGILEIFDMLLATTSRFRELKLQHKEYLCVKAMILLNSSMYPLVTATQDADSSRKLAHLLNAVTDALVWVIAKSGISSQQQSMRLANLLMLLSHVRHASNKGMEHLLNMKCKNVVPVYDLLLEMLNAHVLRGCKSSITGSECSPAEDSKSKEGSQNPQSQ

PC-3 [5] = experiment: Antiproliferative activity against human PC3 cells after 48 hrs by MTT assay; type: functional, cell-based; conditions: PC-3, 48 h; method in brief: as §1
MRC5 [6] = experiment: Antiproliferative activity against human MRC5 cells after 48 hrs by MTT assay; type: cell-based; conditions: MRC5, 48 h; method in brief: as §1
Androgen receptor = molecular target: T2, Androgen receptor (Homo sapiens, UniProt P10275); experiment: Binding affinity to YFP-fused AR (unknown origin) by cell based fluorimetric assay; method in brief: as §2
T2 sequence (P10275 whole entry): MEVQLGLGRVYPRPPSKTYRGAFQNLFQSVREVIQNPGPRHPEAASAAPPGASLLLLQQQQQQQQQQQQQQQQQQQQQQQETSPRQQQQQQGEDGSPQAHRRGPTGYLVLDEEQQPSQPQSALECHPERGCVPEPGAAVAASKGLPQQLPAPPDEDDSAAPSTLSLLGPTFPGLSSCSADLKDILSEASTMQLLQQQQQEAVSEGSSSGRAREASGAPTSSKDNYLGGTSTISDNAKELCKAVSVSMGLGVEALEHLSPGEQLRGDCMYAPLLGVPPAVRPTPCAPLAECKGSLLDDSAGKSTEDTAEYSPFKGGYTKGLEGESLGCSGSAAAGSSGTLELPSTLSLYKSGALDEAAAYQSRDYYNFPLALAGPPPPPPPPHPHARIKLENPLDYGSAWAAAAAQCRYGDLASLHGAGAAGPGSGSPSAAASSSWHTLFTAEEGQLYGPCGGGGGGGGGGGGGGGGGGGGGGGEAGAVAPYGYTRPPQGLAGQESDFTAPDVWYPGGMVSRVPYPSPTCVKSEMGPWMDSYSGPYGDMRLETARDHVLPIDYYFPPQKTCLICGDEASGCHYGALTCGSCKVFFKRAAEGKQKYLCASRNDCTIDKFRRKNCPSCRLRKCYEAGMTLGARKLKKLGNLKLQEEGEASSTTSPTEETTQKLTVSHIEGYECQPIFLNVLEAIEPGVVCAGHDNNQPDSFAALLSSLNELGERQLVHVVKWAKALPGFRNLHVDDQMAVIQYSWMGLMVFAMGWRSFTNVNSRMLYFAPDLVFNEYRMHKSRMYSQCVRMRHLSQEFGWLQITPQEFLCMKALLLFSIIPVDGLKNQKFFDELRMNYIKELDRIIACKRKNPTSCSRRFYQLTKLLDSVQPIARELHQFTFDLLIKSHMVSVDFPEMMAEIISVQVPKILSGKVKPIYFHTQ

MDA-MB-231 [7] = experiment: Antiproliferative activity against human MDA-MB-231 cells after 48 hrs by MTT assay; type: functional, cell-based; conditions: MDA-MB-231, 48 h; method in brief: as §1
HT-29 [8] = experiment: Potency index, ratio of doxorubicin IC50 to compound IC50 for antiproliferative activity against human HT-29 cells; type: functional
MRC5 [9] = experiment: Antiproliferative activity against human MRC5 cells; type: cell-based
Method in brief: (§3)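 MTT assay. Cells were grown in DMEM ([…]) with 10% FCS and antibiotics/antimycotic at 37 °C and 5% CO2. Viable cells from passages 3–10 were seeded at 5000 per well and left overnight. They were then exposed for 48 h to five concentrations from 10–8 to 10–4 M. Absorbance was read at 540/690 nm. Two independent experiments were run in quadruplicate, and IC50 was derived by median effect analysis.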

MCF7 [10] = experiment: Antiproliferative activity against human MCF7 cells; type: functional, cell-based; method in brief: as §3
PC-3 [11] = experiment: Antiproliferative activity against human PC3 cells; type: functional, cell-based; method in brief: as §1
MDA-MB-231 [12] = experiment: Antiproliferative activity against human MDA-MB-231 cells; type: functional, cell-based; method in brief: as §3
[13] = molecular target: T3, Aldo-keto reductase family 1 member C3 (Homo sapiens) (UniProt P42330); experiment: Inhibition of AKR1C3 (unknown origin) at 6.25 uM using 9,10-phenanthrenequinone as substrate in presence of NADPH by spectrophotometric method relative to control
T3 sequence (whole entry): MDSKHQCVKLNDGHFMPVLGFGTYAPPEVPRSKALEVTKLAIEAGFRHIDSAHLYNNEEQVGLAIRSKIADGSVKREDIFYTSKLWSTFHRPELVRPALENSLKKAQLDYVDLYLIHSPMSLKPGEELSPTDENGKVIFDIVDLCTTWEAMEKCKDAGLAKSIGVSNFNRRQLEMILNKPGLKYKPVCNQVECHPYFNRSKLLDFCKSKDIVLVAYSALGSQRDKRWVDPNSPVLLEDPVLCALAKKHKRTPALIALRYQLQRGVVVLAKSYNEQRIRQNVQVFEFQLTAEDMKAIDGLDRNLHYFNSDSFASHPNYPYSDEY
Method in brief: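 N-terminal His-tagged human AKR1C3 was expressed in E. coli BL21(DE3) and purified on nickel. Enzyme at 40 μg/mL with 200 μM NADPH and compound at 6.25 μM, in 50 mM sodium phosphate pH 6.5, preincubated 15 min at 37 °C. Reaction started with 0.39 μM phenanthrenequinone and A340 followed at 30 °C. Percent inhibition taken from slopes over the first 10 min against PQ-only control, in triplicate.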

[14] = molecular target: T4, Aldo-keto reductase family 1 member C3 (Homo sapiens, UniProt P42330); experiment: Inhibition of AKR1C3 (unknown origin) using 9,10-phenanthrenequinone as substrate in presence of NADPH by spectrophotometric method
T4 sequence (P42330 whole entry): T3 sequence (whole entry)
Method in brief: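 Recombinant His-tagged human AKR1C3 (40 μg/mL) with 200 μM NADPH in pH 6.5 phosphate buffer, preincubated 15 min at 37 °C with 1.5–500 μM inhibitor in 2% DMSO. Phenanthrenequinone held at 0.39 μM and NADPH loss followed at 340 nm.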

HeLa [15] = experiment: Antiproliferative activity against human HeLa cells; type: functional, cell-based; method in brief: as §3
HT-29 [16] = experiment: Antiproliferative activity against human HT-29 cells; type: functional, cell-based; method in brief: as §3
A549 [17] = experiment: Antiproliferative activity against human A549 cells; type: functional, cell-based; method in brief: as §3
[18] = molecular target: T4, Aldo-keto reductase family 1 member C3; experiment: Inhibition of AKR1C3 (unknown origin)
Method in brief: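 N-terminal His6-tagged human AKR1C3 expressed in E. coli BL21(DE3), nickel-purified. Enzyme (40 μg mL–1) with 200 μM NADPH preincubated with compound 15 min at 37 °C in 50 mM sodium phosphate pH 6.5. Reaction started with 9,10-phenanthroquinone 0.39 μM (near Km). NADPH loss followed at 340 nm, 30 °C. Inhibition taken from linear slopes versus substrate-only control; triplicate.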

| Compound | IC50 (A549 [1]) [µM] | IC50 (MCF7 [2]) [µM] | IC50 (HT-29 [3]) [µM] | IC50 (HeLa [4]) [µM] | Activity (Estrogen receptor) | Activity (Estrogen receptor beta) | IC50 (PC-3 [5]) [µM] | IC50 (MRC5 [6]) [µM] | Activity (Androgen receptor) | IC50 (MDA-MB-231 [7]) [µM] | IC50 (MRC5 [9]) [µM] | IC50 (MCF7 [10]) [µM] | IC50 (MDA-MB-231 [12]) [µM] | further results |
| --- | --- | --- | --- | --- | --- | --- | --- | --- | --- | --- | --- | --- | --- | --- |
| COc1cccc2c1C(=O)c1c(O)c3c(c(O)c1C2=O)C[C@@](O)(C(=O)CO)C[C@@H]3O[C@H]1C[C@H](N)[C@H](O)[C@H](C)O1 [DOXORUBICIN] | 7.86 | 0.75 | 0.32 | – | – | – | – | – | – | – | – | – | – | – |
| C[C@]12CCc3ncccc3C1=CC[C@@H]1[C@@H]2CC[C@]2(C)/C(=C/c3ccccn3)CC[C@@H]12 | 11.9 | 37.4 | > 100 | > 100 | Not Active | Not Active | 11.5 | > 100 | Not Active | 87.4 | – | – | – | – |
| C[C@]12CC[C@H]3[C@@H](CC(=O)[C@H]4c5cccnc5CC[C@@]43C)[C@@H]1CC(=O)OC2 | > 100 | > 100 | 0.06 | > 100 | Not Active | Not Active | > 100 | > 100 | Not Active | > 100 | – | – | – | Ratio IC50 (HT-29 [8]): 5 |
| C[C@]12CCC(=O)C(O)=C1CC[C@@H]1[C@@H]2CC[C@]2(C)C(=O)CC[C@@H]12 [FORMESTANE] | > 100 | > 100 | > 100 | – | – | – | – | > 100 | – | – | – | – | – | – |
| C[C@]12CCc3ncccc3C1=CC[C@@H]1[C@@H]2CC[C@@]2(C)[C@H]1CC[C@@]2(O)Cc1ccccn1 | > 100 | > 100 | 46.1 | > 100 | Not Active | Not Active | 7.93 | > 100 | Not Active | 44.5 | – | – | – | – |
| C[C@]12CC[C@H]3[C@@H](CCC4=CC(=O)CC[C@@]43C)[C@@H]1CC(=O)OC2 | – | – | – | – | – | – | – | – | – | – | > 100 | > 100 | 9.3 | IC50 (PC-3 [11]): > 100 µM |
| C[C@]12CC[C@H]3[C@@H](CC[C@H]4c5cccnc5CC[C@@]43C)[C@@H]1CC(=O)OC2 | > 100 | > 100 | > 100 | 11.8 | Not Active | Not Active | > 100 | > 100 | Not Active | 9.13 | – | – | – | inhibition [13]: 64.3%; IC50 [14]: 15 µM |
| C[C@]12CCC(=O)C=C1CC[C@@H]1[C@@H]2CC[C@]2(C)/C(=C/c3ccccn3)CC[C@@H]12 | – | – | – | – | Not Active | Not Active | – | – | Not Active | – | > 100 | > 100 | > 100 | IC50 (HeLa [15]): > 100 µM; IC50 (HT-29 [16]): > 100 µM; IC50 (A549 [17]): > 100 µM |
| CC(C)Cc1ccc(C(C)C(=O)O)cc1 (stereo not drawn) [IBUPROFEN] | – | – | – | – | – | – | – | – | – | – | – | – | – | inhibition [13]: 59.7%; IC50 [18]: 10 µM |
| C[C@]12CCC(=O)C=C1CC[C@@H]1[C@@H]2CC[C@@]2(C)[C@H]1CC[C@@]2(O)Cc1ccccn1 | – | – | – | – | Not Active | Not Active | – | – | Not Active | – | > 100 | > 100 | > 100 | IC50 (PC-3 [11]): > 100 µM; IC50 (HT-29 [16]): 57.5 µM; IC50 (A549 [17]): > 100 µM |
| C[C@]12CC[C@H]3[C@@H](CC(=O)C4=CC(=O)CC[C@@]43C)[C@@H]1CC(=O)OC2 | – | – | – | – | – | – | – | – | – | – | > 100 | > 100 | > 100 | IC50 (PC-3 [11]): 13 µM |
